Measurements reported in ChEMBL document CHEMBL1144355, “Synthesis and antibacterial activity of the 4-quinolone-3-carboxylic acid derivatives having a trifluoromethyl group as a novel N-1 substituent” (2005).
In brackets after ≈: the same amount, converted by molar mass.

Experiments:
Format in all cases: functional
[1] = tested on: Escherichia coli; assay: In vitro antibacterial activity against Escherichia coli NIHJ JC-2
Method in brief: (§1)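 MIC (μg/mL) determined by agar dilution on Mueller–Hinton agar. Plates were incubated at 35 °C for 18 h. MIC was taken as the lowest agent concentration that prevented visible growth.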

[2] = tested on: Staphylococcus aureus; assay: In vitro antibacterial activity against Staphylococcus aureus Smith; method in brief: as §1
[3] = tested on: Streptococcus pneumoniae; assay: In vitro antibacterial activity against Streptococcus pneumoniae type III; method in brief: as §1
[4] = tested on: Pseudomonas aeruginosa; assay: In vitro antibacterial activity against Pseudomonas aeruginosa IID1210; method in brief: as §1

MIC [1] [µg/mL]	MIC [2] [µg/mL]	MIC [3] [µg/mL]	MIC [4] [µg/mL]	Structure (SMILES)
0.05 (≈ 0.157 µM)	0.39 (≈ 1.22 µM)	6.25 (≈ 19.6 µM)	1.56 (≈ 4.89 µM)	CN1CCN(c2cc3c(cc2F)c(=O)c(C(=O)O)cn3C)CC1
0.0125 (≈ 0.0356 µM)	0.2 (≈ 0.569 µM)	1.56 (≈ 4.44 µM)	1.56 (≈ 4.44 µM)	CN1CCN(c2cc3c(cc2F)c(=O)c(C(=O)O)cn3CCF)CC1
0.025 (≈ 0.0692 µM)	0.2 (≈ 0.553 µM)	0.78 (≈ 2.16 µM)	1.56 (≈ 4.32 µM)	CN1CCN(c2cc3c(cc2F)c(=O)c(C(=O)O)cn3C(C)(C)C)CC1
≤ 0.0063	0.1 (≈ 0.29 µM)	0.39 (≈ 1.13 µM)	0.78 (≈ 2.26 µM)	CN1CCN(c2cc3c(cc2F)c(=O)c(C(=O)O)cn3C2CC2)CC1
0.025 (≈ 0.075 µM)	0.2 (≈ 0.6 µM)	3.13 (≈ 9.39 µM)	1.56 (≈ 4.68 µM)	CCn1cc(C(=O)O)c(=O)c2cc(F)c(N3CCN(C)CC3)cc21 [PEFLOXACIN]

The next lines start with the compound.

Structure (SMILES)	MIC [1] [µg/mL]	MIC [2] [µg/mL]	MIC [3] [µg/mL]	MIC [4] [µg/mL]
CN1CCN(c2cc3c(cc2F)c(=O)c(C(=O)O)cn3-c2ccc(F)cc2F)CC1	0.1 (≈ 0.24 µM)	0.1 (≈ 0.24 µM)	0.39 (≈ 0.934 µM)	3.13 (≈ 7.5 µM)
NC1CCN(c2cc3c(cc2F)c(=O)c(C(=O)O)cn3C(F)(F)F)C1 (stereo unspecified)	0.39 (≈ 1.09 µM)	1.56 (≈ 4.34 µM)	12.5 (≈ 34.8 µM)	> 12.5
CN1CCN(c2cc3c(cc2F)c(=O)c(C(=O)O)cn3C(F)(F)F)CC1.Cl	0.05	0.78	3.13	6.25
CCn1cc(C(=O)O)c(=O)c2cc(F)c(N3CCNCC3)cc21 [NORFLOXACIN]	0.05 (≈ 0.157 µM)	0.39 (≈ 1.22 µM)	3.13 (≈ 9.8 µM)	1.56 (≈ 4.89 µM)
